BB579 growth dn: chemicals that inhibit yeast BB579 growth in restrictive medium (lifespan-shortening candidates). S. cerevisiae BB579 growth, OD615, 48 h. inhibition, % at 10 µM. 140,000 compounds, 0.51% hits;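 active = inhibition above a set limit, 3 SD over the mean compound inhibition, cut at about 44% in these data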
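Material: Saccharomyces cerevisiae DeaD strain BB579, replicative lifespan model yeast; buffer or medium: CSMM-D restrictive synthetic medium containing dextrose (glucose); compound: 10 µM single dose, DMSO 0.25%; timing: 48 h compound exposure at 30 °C after 4 h preincubation; signal: turbidity as optical density at 615 nm; benchmarks: positive control amphotericin B 10 µg/mL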
DAT uptake mod: modulates human dopamine transporter uptake under cocaine | Q01959 | LLC-PK1 hDAT cells, [14C]-dopamine uptake with cocaine IC80; actives deviate in either direction | B-score at 10 µM | 110,000 compounds, 1.3% hits;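 active = Z score or B-score, a plate-position-corrected score, falls beyond the plate's 99.7% confidence bounds, in either direction; inactive = both scores lie inside the 99.7% bounds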;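 note: scored against the spread of the other compound wells on the same plate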
Target sequence (Q01959 whole entry, looked up): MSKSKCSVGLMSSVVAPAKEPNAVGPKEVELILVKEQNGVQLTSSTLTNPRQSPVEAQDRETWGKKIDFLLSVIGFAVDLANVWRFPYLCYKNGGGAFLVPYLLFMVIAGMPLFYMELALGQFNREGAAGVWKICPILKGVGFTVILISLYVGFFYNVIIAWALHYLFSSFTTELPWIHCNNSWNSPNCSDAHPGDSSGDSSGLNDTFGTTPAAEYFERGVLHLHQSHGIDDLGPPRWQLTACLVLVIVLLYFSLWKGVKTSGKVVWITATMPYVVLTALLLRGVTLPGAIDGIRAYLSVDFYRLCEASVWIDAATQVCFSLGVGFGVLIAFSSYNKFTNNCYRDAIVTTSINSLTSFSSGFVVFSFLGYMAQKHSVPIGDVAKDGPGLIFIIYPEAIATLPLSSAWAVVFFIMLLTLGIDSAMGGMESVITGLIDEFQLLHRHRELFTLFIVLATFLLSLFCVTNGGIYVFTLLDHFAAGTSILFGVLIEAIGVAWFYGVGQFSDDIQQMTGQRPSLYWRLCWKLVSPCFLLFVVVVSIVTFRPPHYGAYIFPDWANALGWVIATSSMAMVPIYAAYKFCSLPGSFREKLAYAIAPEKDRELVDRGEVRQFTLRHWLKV
Yeast lifespan up: extends the lifespan of yeast; S. cerevisiae growth with nicotinamide, OD615; deaD strain in restrictive glucose medium; inhibition of the nicotinamide effect, % at 10 µM; 130,000 compounds, 0.68% hits; AID 775;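 active = inhibition above a set limit, placed 3 SD over the median of all compounds, cut at about 26% in these data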;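 note: 0% = nicotinamide-treated wells and 100% = cells grown without nicotinamide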
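Measured by: optical density (absorbance) at 615 nm; System: modified budding yeast, DeaD strain; Medium: restrictive CSMM-D dextrose medium; Timing: 4 h preincubation then 48 h treatment at 30 °C.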
WT yeast gro inh: growth inhibition of WT yeast, mitochondrial fusion screen; mitochondrial fusion phenotypic screen, WT strain; inhibition, % at 10 µM; 190,000 compounds, 2.1% hits; in the data active = inhibition above about 58%; tested in S. cerevisiae
RAM network inh: inhibitors of the yeast RAM network; AID 868; S. cerevisiae dse1pr::URA3 reporter, 5-FOA growth OD615, 2 d; analog-sensitive cbk1-as2 kinase mutant strain; inhibition, % at 50 µM; 190,000 compounds, 1.8% hits;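 active = inhibition above a set limit, 3 SD over mean compound inhibition, cut at about 8.4% in these data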;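 note: 0% = DMSO-only wells with no growth and 100% = 10 µM 1-NA-PP1 full growth; inhibition rescues growth on 5-FOA so higher OD means more RAM inhibition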
Measles CPE: protection of cells from measles virus; Measles virus-infected cells, CPE protection, absorbance; protection (pct of control), % at 4 µM; 140,000 compounds, 1.5% hits; AID 841; in the data active = protection mostly above about 24%, no sharp cut-off; inactive = mostly below about 26%
Numbers without * were called inactive. Hits are enriched below; roughly 6.1% of the tested compounds scored in any of these assays.

Screening Cc1ccc(NC(=O)c2[nH]cnc2C(=O)NN)cc1 returned WT yeast gro inh -3 and RAM network inh 1.
CC(C)(C)c1ccc(C(=O)Nc2cccc3c(=O)[nH][nH]c(=O)c23)cc1 was read as BB579 growth dn -12, Yeast lifespan up -5, WT yeast gro inh 29, RAM network inh 1 and Measles CPE 10.
C=CCn1c(N)cc(=O)nc1SCC(=O)NC(C)c1ccccc1 (stereo not given) was read as BB579 growth dn -27, DAT uptake mod -0.84, Yeast lifespan up -21, WT yeast gro inh 13, RAM network inh 0 and Measles CPE 20.
`CN(C(=O)CCN1C(=O)C(C)(C)Nc2ccccc21)c1ccccc1` gave BB579 growth dn -38, DAT uptake mod -0.0058, Yeast lifespan up 5, WT yeast gro inh 11, RAM network inh 0 and Measles CPE 25.
Screening FC(F)Sc1ccc(NC(=S)NCc2ccccc2)cc1 returned WT yeast gro inh 60* and RAM network inh 1.
CC(OC(=O)/C=C/c1ccco1)C(=O)Nc1cccc([N+](=O)[O-])c1 (stereo not given) was read as BB579 growth dn -20, Yeast lifespan up 5, WT yeast gro inh 15, RAM network inh 9.0* and Measles CPE 10.
Screening O=C(Cc1ccccc1)Nc1nc2ccccc2s1 returned BB579 growth dn -29, DAT uptake mod -0.35, WT yeast gro inh 17, RAM network inh 2 and Measles CPE 52*.
Screening COc1cccc(NC(=O)C(=O)N/N=C/c2cc(C)n(-c3ccc(Cl)c(Cl)c3)c2C)c1 returned BB579 growth dn -71, DAT uptake mod -4.8*, Yeast lifespan up -17, WT yeast gro inh 29, RAM network inh 2 and Measles CPE 11.
For COc1ccc(OC)c(NC(=O)CSc2nnc(Cc3cccn3C)n2CCc2ccccc2)c1 the results were BB579 growth dn 0, DAT uptake mod 3*, Yeast lifespan up 1, WT yeast gro inh -10, RAM network inh 3 and Measles CPE 5.
CC12CCC(=O)N1c1c(sc3nc(N4CCOCC4)c4c(c13)CCCC4)C(=O)N2 (stereo not given) was read as BB579 growth dn -3, DAT uptake mod 3.2*, Yeast lifespan up -22, WT yeast gro inh 2, RAM network inh 1 and Measles CPE 1.
`Cc1nnc(N(C)C(=O)c2ccc3c(c2)OCO3)s1` gave WT yeast gro inh -18 and RAM network inh 1.
`COc1cccc(OC)c1C(=O)NN1CCCCC1` gave BB579 growth dn -47, DAT uptake mod -0.62, Yeast lifespan up -4, WT yeast gro inh 4, RAM network inh 1 and Measles CPE 35*.
For Cc1ccc(-c2nn(-c3ccccc3)cc2CSC(=N)N)cc1 the results were BB579 growth dn -28, DAT uptake mod 1.1, Yeast lifespan up -32, WT yeast gro inh 81*, RAM network inh 1 and Measles CPE 3.
`C/C(=N\NC(=O)c1cccc(Cl)c1)c1cccc(NC(=O)c2ccco2)c1` gave BB579 growth dn -13, DAT uptake mod 1.8, Yeast lifespan up -14, WT yeast gro inh 1, RAM network inh -1 and Measles CPE 12.
CCCCNC(=S)NNC(=O)c1cccnc1 was read as BB579 growth dn -1, DAT uptake mod -8.2*, WT yeast gro inh -11, RAM network inh -1 and Measles CPE 6.
`C/C(=N/OCO/N=C(/C)c1ccc(F)cc1)c1ccc(F)cc1` gave BB579 growth dn -11, Yeast lifespan up 0, WT yeast gro inh 16, RAM network inh 8 and Measles CPE 29*.
For COc1cc(OC)c2c(-c3ccccc3)cc(=O)oc2c1C(CCN1CCCCC1)c1ccc2c(c1)OCO2 (stereo not given) the results were DAT uptake mod 0.49.
For CCC(C(=O)Nc1cccc(C(=O)O)c1)c1ccccc1 (stereo not given) the results were WT yeast gro inh -16 and RAM network inh 2.
`Cc1ccc(-n2c(-c3ccccc3)c[n+]3c2CCc2ccccc2-3)c(C)c1` gave WT yeast gro inh 14 and RAM network inh 2.
`O=c1c2cc(NC(=S)N3CCC(N4CCCCC4)CC3)ccc2nc2n1CCCCC2` gave WT yeast gro inh -18 and RAM network inh 2.
CCCCSc1nc(NCc2ccco2)c2c3c(sc2n1)COC(C)(C)C3 was read as BB579 growth dn 9, DAT uptake mod 0.041, Yeast lifespan up -4, WT yeast gro inh 44, RAM network inh 10* and Measles CPE 7.

Screening results deposited in PubChem BioAssay by several laboratories.
